Experimental data published in article PMC3866046 (Biochemical pharmacology, 2013).
pIC50: −log10 of the molar value. Like-named read-outs stand apart in the source and are kept apart here.

Assays:
human ENT4 = details: read-out: apparent Km of adenosine transport; pH 5.5; cited from earlier work
mouse ENT4 = details: read-out: apparent Km of adenosine transport; pH 5.5; cited from earlier work
hENT2 [1] = biological target: T1, hENT2 (Homo sapiens, UniProt Q14542); test: Inhibition of [3H]uridine uptake in PK15/hENT2 cells; assay type: cell-based
T1 sequence (Q14542 1-456): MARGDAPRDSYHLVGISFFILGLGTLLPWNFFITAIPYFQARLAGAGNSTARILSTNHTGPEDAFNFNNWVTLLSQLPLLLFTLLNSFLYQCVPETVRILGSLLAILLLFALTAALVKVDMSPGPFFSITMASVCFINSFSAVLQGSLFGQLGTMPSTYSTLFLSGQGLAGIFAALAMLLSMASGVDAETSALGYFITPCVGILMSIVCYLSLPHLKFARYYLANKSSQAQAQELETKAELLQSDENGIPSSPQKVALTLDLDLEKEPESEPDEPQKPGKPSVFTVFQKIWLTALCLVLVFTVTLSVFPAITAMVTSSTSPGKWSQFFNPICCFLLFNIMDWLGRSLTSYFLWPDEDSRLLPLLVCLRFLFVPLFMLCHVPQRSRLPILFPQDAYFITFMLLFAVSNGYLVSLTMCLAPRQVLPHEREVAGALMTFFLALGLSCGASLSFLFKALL
Procedure, shortened: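 PK15 cells stably expressing hENT2, in sodium-free choline chloride buffer at pH 7.4. Test compound was added for 15 min, either at graded concentrations or at 10 μM for screening; 0.2 μM [3H]uridine was then taken up for 2 min. Stopped with ice-cold PBS washes, lysed in Triton X-100, scintillation counted. Triplicates; screening uptake given as % of compound-free uptake; IC50 by nonlinear fit.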

hENT4 = biological target: T2, hENT4 (Homo sapiens, UniProt Q7RTT9); test: Inhibition of [3H]adenosine uptake in PK15/hENT4 cells at pH 6.0; assay type: cell-based
T2 sequence (Q7RTT9 1-530): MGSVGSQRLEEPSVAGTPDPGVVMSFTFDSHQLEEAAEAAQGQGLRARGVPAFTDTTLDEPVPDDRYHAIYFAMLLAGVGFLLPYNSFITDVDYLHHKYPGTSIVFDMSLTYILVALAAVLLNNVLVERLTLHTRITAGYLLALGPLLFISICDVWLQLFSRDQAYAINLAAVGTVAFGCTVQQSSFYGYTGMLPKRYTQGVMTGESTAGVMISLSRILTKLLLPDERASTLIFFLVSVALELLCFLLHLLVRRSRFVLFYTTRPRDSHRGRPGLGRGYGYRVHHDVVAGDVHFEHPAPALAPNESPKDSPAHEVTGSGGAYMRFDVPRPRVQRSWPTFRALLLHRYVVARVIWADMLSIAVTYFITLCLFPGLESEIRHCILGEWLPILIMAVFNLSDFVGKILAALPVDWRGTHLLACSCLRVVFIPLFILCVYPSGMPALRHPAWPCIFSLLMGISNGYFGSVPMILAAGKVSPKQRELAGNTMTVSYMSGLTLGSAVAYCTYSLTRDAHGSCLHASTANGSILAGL
Procedure, shortened: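 PK15NTD porcine kidney cells stably expressing FLAG-tagged hENT4 (cDNA cloned from HUVECs, G418-selected). Cells preincubated 15 min with graded test compound concentrations in transport buffer at pH 6.0, then given 0.2 μM [3H]adenosine for 2 min. Stopped by aspiration and three ice-cold PBS washes, lysed in 5% Triton X-100, scintillation counted. Triplicates; IC50 by nonlinear fitting.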

hENT2 [2] = biological target: T1, hENT2; details: read-out: hENT2 IC50; cited from earlier work
PK15-hENT4 cells = test: MTT assay for cell viability; assay type: cell-based, porcine; details: 10 μM, 24 hours, compared with camptothecin
Procedure, shortened: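 PK15NTD (nucleoside-transporter-deficient) cells stably expressing recombinant hENT4 were trypsinised and seeded at 5 × 10^3 cells/well in MEM. […] MTT (5 mg/ml stock in PBS) was added for 4 h at 37 °C. Formazan was dissolved in 0.04 N HCl/isopropanol for 3 h at room temperature, and absorbance was read at 570 nm.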

Nc1ncnc2c1ncn2[C@@H]1O[C@H](CO)[C@@H](O)[C@H]1O [adenosine]
Km (human ENT4): 780 µM
Km (mouse ENT4): 130 µM

O=[N+]([O-])c1ccc(CSc2ncnc3c2ncn3[C@@H]2O[C@H](CO)[C@@H](O)[C@H]2O)cc1 [NBMPR, nitrobenzylmercaptopurine ribonucleoside, reference compound]
pIC50 (hENT2 [1]): 5.87
pIC50 (hENT4): 5.63
pIC50 (hENT2 [2]): 5.55

CC(C)CN(CC(C)C)c1nc(NCCO)nc2c(N(CC(C)C)CC(C)C)nc(NCCO)nc12 [Compound 30, 2,6-diethanolamino-4,8-di-(diisobutylamino)-pyrimido[5,4-d]pyrimidine]
selectivity for hENT4 relative to ENT1 (hENT4): about 80 fold
selectivity for hENT4 relative to ENT2 (hENT4): ~20 fold
cytotoxicity / cell viability (in words) (PK15-hENT4 cells): no cytotoxicity
cytotoxicity / cell viability (in words) (PK15-hENT4 cells; listed as compound 30): significantly non-cytotoxic

OCCN(CCO)c1nc(N2CCCCCCC2)c2nc(N(CCO)CCO)nc(N3CCCCCCC3)c2n1 [Compound 13, 2,6-bis(diethanolamino)-4,8-diheptamethyleneimino-pyrimido[5,4d]pyrimidine]
activity against hENT2 (in words) (hENT2 [1]): active
